Laboratory results published in ChEMBL document CHEMBL1155468, “Syntheses and evaluation of anticonvulsant profile and teratogenicity of novel amide derivatives of branched aliphatic carboxylic acids with 4-aminobenzensulfonamide” (J Med Chem, 2010).
Activity calls are given as the source filed them. The calls are words filed in the database; no cut-off is given here.

Experiments:
Mus musculus [1] = experiment: Anticonvulsant activity in CF1 albino mouse assessed as inhibition of subcutaneous pentylenetetrazole-induced seizures at 100 mg/kg, ip after 4 hrs; assay type: functional, organism-based; design: dose 100 mg/kg
Procedure, shortened: (§1)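 Adult male CF no. 1 albino mice (18-25 g) dosed ip with compound suspended in 0.5% methylcellulose (0.01 mL/g). Convulsant: pentylenetetrazol dissolved in 0.9% saline as a 0.85% solution for mice, given subcutaneously.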

Mus musculus [2] = experiment: Anticonvulsant activity in CF1 albino mouse assessed as inhibition of maximal electroshock-induced seizures at 300 mg/kg, ip after 4 hrs; assay type: functional, organism-based; design: dose 300 mg/kg
Procedure, shortened: (§2)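 Test compounds suspended in 0.5% methylcellulose and given ip to adult male CF no. 1 albino mice (18-25 g) at 0.01 mL/g body weight before maximal electroshock challenge.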

Mus musculus [3] = experiment: Neurotoxicity in CF1 albino mouse assessed as motor impairment at 300 mg/kg, ip after 0.5 hrs; assay type: toxicity, organism-based; design: dose 300 mg/kg, route intraperitoneal; conditions: in vivo
Mus musculus [4] = experiment: Neurotoxicity in CF1 albino mouse assessed as motor impairment at 30 mg/kg, ip after 0.5 hrs; assay type: toxicity, organism-based; design: dose 30 mg/kg, route intraperitoneal; conditions: in vivo
Mus musculus [5] = experiment: Anticonvulsant activity in CF1 albino mouse assessed as inhibition of subcutaneous pentylenetetrazole-induced seizures at 300 mg/kg, ip after 0.5 hrs; assay type: functional, organism-based; design: dose 300 mg/kg; procedure, shortened: as §1
Mus musculus [6] = experiment: Neurotoxicity in CF1 albino mouse assessed as motor impairment at 300 mg/kg, ip after 4 hrs; assay type: toxicity, organism-based; design: dose 300 mg/kg, route intraperitoneal; conditions: in vivo
Mus musculus [7] = experiment: Teratogenic effect in SWV mouse assessed as resorptions at 805 mg/kg, ip administered on morning of day 8 of gestation; assay type: toxicity, organism-based; design: dose 805 mg/kg, route intraperitoneal; conditions: in vivo
Mus musculus [8] = experiment: Anticonvulsant activity in CF1 albino mouse assessed as inhibition of subcutaneous pentylenetetrazole-induced seizures at 100 mg/kg, ip after 0.5 hrs; assay type: functional, organism-based; design: dose 100 mg/kg; procedure, shortened: as §1
Mus musculus [9] = experiment: Teratogenic effect in SWV mouse assessed as live fetuses at 325 mg/kg, ip administered on morning of day 8 of gestation; assay type: toxicity, organism-based; design: dose 325 mg/kg, route intraperitoneal; conditions: in vivo
Mus musculus [10] = experiment: Anticonvulsant activity in CF1 albino mouse assessed as inhibition of subcutaneous pentylenetetrazole-induced seizures at 300 mg/kg, ip after 4 hrs; assay type: functional, organism-based; design: dose 300 mg/kg; procedure, shortened: as §1
Mus musculus [11] = experiment: Anticonvulsant activity in CF1 albino mouse assessed as inhibition of maximal electroshock-induced seizures at 30 mg/kg, ip after 0.5 hrs; assay type: functional, organism-based; design: dose 30 mg/kg; procedure, shortened: as §2
Mus musculus [12] = experiment: Teratogenic effect in SWV mouse assessed as resorptions at 537 mg/kg, ip administered on morning of day 8 of gestation; assay type: toxicity, organism-based; design: dose 537 mg/kg, route intraperitoneal; conditions: in vivo
Mus musculus [13] = experiment: Teratogenic effect in SWV mouse assessed as live fetuses at 537 mg/kg, ip administered on morning of day 8 of gestation; assay type: toxicity, organism-based; design: dose 537 mg/kg, route intraperitoneal; conditions: in vivo
Mus musculus [14] = experiment: Neurotoxicity in CF1 albino mouse assessed as motor impairment at 30 mg/kg, ip after 4 hrs; assay type: toxicity, organism-based; design: dose 30 mg/kg, route intraperitoneal; conditions: in vivo
Mus musculus [15] = experiment: Teratogenic effect in SWV mouse assessed as resorptions at 164 mg/kg, ip administered on morning of day 8 of gestation; assay type: toxicity, organism-based; design: dose 164 mg/kg, route intraperitoneal; conditions: in vivo
Mus musculus [16] = experiment: Neurotoxicity in CF1 albino mouse assessed as motor impairment at 100 mg/kg, ip after 0.5 hrs; assay type: toxicity, organism-based; design: dose 100 mg/kg, route intraperitoneal; conditions: in vivo
Rattus norvegicus = experiment: Neurotoxicity in Sprague-Dawley rat assessed as motor impairment at 30 mg/kg, po after 0.25 to 4 hrs; conditions: in vivo
Mus musculus [17] = experiment: Teratogenic effect in SWV mouse assessed as fetuses with neural tube deffects at 537 mg/kg, ip administered on morning of day 8 of gestation; assay type: toxicity, organism-based; design: dose 537 mg/kg, route intraperitoneal; conditions: in vivo
Mus musculus [18] = experiment: Neurotoxicity in CF1 albino mouse assessed as motor impairment at 100 mg/kg, ip after 4 hrs; assay type: toxicity, organism-based; design: dose 100 mg/kg, route intraperitoneal; conditions: in vivo
Mus musculus [19] = experiment: Anticonvulsant activity in CF1 albino mouse assessed as inhibition of subcutaneous pentylenetetrazole-induced seizures at 30 mg/kg, ip after 0.5 hrs; assay type: functional, organism-based; design: dose 30 mg/kg; procedure, shortened: as §1
Mus musculus [20] = experiment: Anticonvulsant activity in CF1 albino mouse assessed as inhibition of maximal electroshock-induced seizures at 300 mg/kg, ip after 0.5 hrs; assay type: functional, organism-based; design: dose 300 mg/kg; procedure, shortened: as §2
Mus musculus [21] = experiment: Anticonvulsant activity in CF1 albino mouse assessed as inhibition of maximal electroshock-induced seizures at 100 mg/kg, ip after 0.5 hrs; assay type: functional, organism-based; design: dose 100 mg/kg; procedure, shortened: as §2
Mus musculus [22] = experiment: Teratogenic effect in SWV mouse assessed as fetuses with neural tube deffects at 325 mg/kg, ip administered on morning of day 8 of gestation; assay type: toxicity, organism-based; design: dose 325 mg/kg, route intraperitoneal; conditions: in vivo
Mus musculus [23] = experiment: Teratogenic effect in SWV mouse assessed as fetuses with neural tube deffects at 164 mg/kg, ip administered on morning of day 8 of gestation; assay type: toxicity, organism-based; design: dose 164 mg/kg, route intraperitoneal; conditions: in vivo
Mus musculus [24] = experiment: Teratogenic effect in SWV mouse assessed as live fetuses at 164 mg/kg, ip administered on morning of day 8 of gestation; assay type: toxicity, organism-based; design: dose 164 mg/kg, route intraperitoneal; conditions: in vivo
Mus musculus [25] = experiment: Anticonvulsant activity in CF1 albino mouse assessed as inhibition of maximal electroshock-induced seizures at 30 mg/kg, ip after 4 hrs; assay type: functional, organism-based; design: dose 30 mg/kg; procedure, shortened: as §2
Mus musculus [26] = experiment: Anticonvulsant activity in CF1 albino mouse assessed as inhibition of subcutaneous pentylenetetrazole-induced seizures at 30 mg/kg, ip after 4 hrs; assay type: functional, organism-based; design: dose 30 mg/kg; procedure, shortened: as §1
Mus musculus [27] = experiment: Teratogenic effect in SWV mouse assessed as resorptions at 325 mg/kg, ip administered on morning of day 8 of gestation; assay type: toxicity, organism-based; design: dose 325 mg/kg, route intraperitoneal; conditions: in vivo

CCC(CC(C)C)C(=O)Nc1ccc(S(N)(=O)=O)cc1 (stereo not drawn)
Activity (Mus musculus [1]): inactive
Activity (Mus musculus [2]): Active
Activity (Mus musculus [3]): Non-toxic
Activity (Mus musculus [4]): Non-toxic
Activity (Mus musculus [5]): inactive
Activity (Mus musculus [6]): Non-toxic
Activity (Mus musculus [7]): 100%
Activity (Mus musculus [8]): inactive
Activity (Mus musculus [9]): 50.4%
Activity (Mus musculus [10]): inactive
Activity (Mus musculus [11]): inactive
Activity (Mus musculus [12]): 96.2%
Activity (Mus musculus [13]): 3.8%
Activity (Mus musculus [14]): Non-toxic
Activity (Mus musculus [15]): 6.6%
Activity (Mus musculus [16]): Non-toxic
Activity (Rattus norvegicus): Non-toxic
Activity (Mus musculus [17]): 50%
Activity (Mus musculus [18]): Non-toxic
Activity (Mus musculus [19]): inactive
Activity (Mus musculus [20]): inactive
Activity (Mus musculus [21]): inactive
Activity (Mus musculus [22]): 22.7%
Activity (Mus musculus [23]): 0.9%
Activity (Mus musculus [24]): 95.4%
Activity (Mus musculus [25]): inactive
Activity (Mus musculus [26]): inactive
Activity (Mus musculus [27]): 49.6%
